{"data": "Results collected from several papers", "FLT3": "Receptor-type tyrosine-protein kinase FLT3 (FLT3, Homo sapiens, UniProt P36888)", "FLT3 D835Y": "Receptor-type tyrosine-protein kinase FLT3 (FLT3, Homo sapiens, UniProt P36888, D835Y)", "note": "Protocols differ between the studies behind these lines."}
{"Compound": "CN1CC(Oc2cnc(C#N)cc2-c2ccn3nc(NC(=O)C4CC4)cc3c2)C1", "target": "FLT3", "test": "enzyme activity, inhibitor", "setting": "1 µM", "inhibition": "0%"}
{"Compound": "CN(C)C1CCN(CC#Cc2nn(C3CCCC3)c3nc(NCc4ccccc4)ncc23)C1 (centres unmarked)", "target": "FLT3", "test": "enzyme activity, inhibitor, FRET", "setting": "1 µM", "inhibition": "24%"}
{"Compound": "O=C(CSc1nc2nccnc2c(=O)n1CCc1ccccc1)Nc1nccs1", "target": "FLT3", "test": "enzyme activity, inhibitor", "setting": "10 µM", "inhibition": "13%"}
{"Compound": "Cn1cncc1C1=CN(c2ncnc3[nH]cnc23)CCS1", "target": "FLT3", "test": "enzyme activity, inhibitor, radiometric", "setting": "50 nM", "inhibition": "22.2%"}
{"Compound": "COc1cc2nccc(Oc3ccc(NC(=O)c4c5n(n(-c6ccc(F)cc6)c4=O)CCCC5)cc3)c2cc1OC", "target": "FLT3", "test": "enzyme activity, inhibitor", "setting": "0.1 µM", "inhibition": "49%"}
{"Compound": "COc1cc2ncnc(Nc3ccc(Oc4ccccc4)c(C)c3C)c2cc1OC", "target": "FLT3", "test": "enzyme activity, inhibitor", "setting": "1 µM", "inhibition": "15%"}
{"Compound": "COc1cc(-c2cc(-c3ccc(N4CCNCC4)cc3)cnc2N)cc(OC)c1OC", "target": "FLT3 D835Y", "test": "enzyme activity, inhibitor", "setting": "1 µM", "inhibition": "2%"}
{"Compound": "Cn1cnc(Br)c1C1=CN(c2ncnc3[nH]cnc23)CCS1", "target": "FLT3", "test": "enzyme activity, inhibitor, radiometric", "setting": "50 nM", "inhibition": "16.8%"}
{"Compound": "COc1cc2ncnc(Nc3ccc(Oc4ccccc4)cc3C)c2cc1OC", "target": "FLT3 D835Y", "test": "enzyme activity, inhibitor", "setting": "1 µM", "inhibition": "17%"}
{"Compound": "CNc1cccc2cc(C(=O)Nc3ccc(C(=O)O)cc3)c(=O)[nH]c12", "target": "FLT3 D835Y", "test": "enzyme activity, inhibitor", "setting": "10 µM", "inhibition": "0.73%"}
{"Compound": "COc1cccc(Nc2cccc(-c3cnc4cc(-c5cnn(C)c5)ccn34)n2)c1", "target": "FLT3", "test": "cell-free assay, competition with immobilised ligand", "setting": "8.4 nM", "inhibition": "> 65%"}
